# Compounds with a hit are over-represented: about 4.3% of the library has one in this group of screens.
# FLuc inhib CS = Photinus pyralis luciferase inhibition counter-screen. ATPLite firefly luciferase biochemical luminescence, 10 min. P08659. inhibition, % at 10 µM. AID 1006. 200,000 tested, 1.5% active;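 active = inhibition above about 50% when tested at 10 µM, limit read from the data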
# Target sequence (P08659 whole entry, looked up): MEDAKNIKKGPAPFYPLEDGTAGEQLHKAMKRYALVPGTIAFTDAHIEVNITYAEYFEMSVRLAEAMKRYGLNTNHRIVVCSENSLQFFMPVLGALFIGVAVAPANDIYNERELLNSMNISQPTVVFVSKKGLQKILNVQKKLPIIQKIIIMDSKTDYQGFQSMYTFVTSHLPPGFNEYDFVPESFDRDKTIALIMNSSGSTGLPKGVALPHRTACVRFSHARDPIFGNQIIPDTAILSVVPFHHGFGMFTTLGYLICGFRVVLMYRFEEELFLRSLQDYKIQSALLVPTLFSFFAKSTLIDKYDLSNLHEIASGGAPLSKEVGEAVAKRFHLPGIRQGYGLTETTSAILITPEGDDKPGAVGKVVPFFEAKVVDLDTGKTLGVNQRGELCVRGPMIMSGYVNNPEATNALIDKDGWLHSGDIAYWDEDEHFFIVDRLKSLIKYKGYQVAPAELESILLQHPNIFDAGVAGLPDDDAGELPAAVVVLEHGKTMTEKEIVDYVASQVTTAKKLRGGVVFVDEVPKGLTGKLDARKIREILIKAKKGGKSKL
# FLuc stim CS = firefly luciferase counter-screen for stimulation assays. ATPlite luciferase biochemical, luminescence, 10 min; 0 = ATP-free wells, 1 = DMSO control. AID 1027. P08659. activation factor at 10 µM. 200,000 tested, under 10 active;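 active = luciferase activation factor, scaled between plate controls, of at least 2 with compound at 10 µM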
#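 System: Luciferase/luciferin detection reagent, cell-free biochemical luciferase assay | Medium: PBS buffer for ATP | Dosing: Test compounds dosed from 2 mM stocks in 100% DMSO | Timing: 10 min at ambient temperature | Signal: Luminescence measurement of luciferase light output | Evaluation: Luciferase activation, seen as luminescence increase over controls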
# SDO1 yeast rescue = restores growth of sdo1-depleted yeast | S. cerevisiae sdo1-depleted JHY4D growth rescue, OD600 30 h; hits give high values; pdr5 snq2 efflux-pump mutant strain | z-score at 10 µM | 140,000 tested, 0.21% active | AID 817;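 active = z-score above 3 at both the 24 hr and the 30 hr optical density reads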
# NF-kB expr up = NF-kB expression increase, human neuronal cells | fold change at 12.5 µM | 190,000 tested, 1.6% active | NF-kB reporter expression; hits give high values | AID 1239; in the data active = fold change above about 3.3
# APP 5'UTR act = APP 5'UTR luciferase reporter activation; SH-SY5Y APP 5'UTR luciferase reporter, luminescence; zero percent = DMSO vehicle wells; activation, % at 2 µM; 190,000 tested, 1% active; AID 1276;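 active = activation above a set limit, based on mean plus 3 SD of controls, cut at about 140% in these data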
# STAT1 act = increases IFN-gamma driven STAT1 reporter signal | NIH 3T3 STAT1-luciferase reporter, luminescence; 100% = IFN-gamma alone, no compound | activation (% of control), % at 5.5 µM | 200,000 tested, 2.6% active;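 active = activation above the screen-wide mean activation plus 3 SD, cut at about 130% in these data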
# A number is an active result; i = inactive; nt = no result shown.
SMILES,FLuc inhib CS,FLuc stim CS,SDO1 yeast rescue,NF-kB expr up,APP 5'UTR act,STAT1 act
NS(=O)(=O)c1ccc(N/C=C/C(=O)c2ccc(Br)cc2)cc1,i,i,i,i,i,142.6
Nc1nc(Nc2cccc(F)c2)nc2ccccc12,57,i,i,5.3,i,145
CC1CCN(CCC(=O)Nc2ccc3c(c2)CCC3)CC1,i,i,i,i,i,i
Cc1cccnc1Sc1c([N+](=O)[O-])ncn1C,i,i,i,i,i,i
O=C(OC1CCCCC1)c1ccc(NC(=O)C2CCCCC2)cc1,i,i,i,i,i,i
N/C(=N/OCc1cccc([N+](=O)[O-])c1)c1nonc1N,i,i,i,i,i,i
Nc1nn(-c2cccc(F)n2)cc1-c1ccccc1,64,i,nt,9.9,213,i
O=C(CCn1c(=O)c2sccc2n(CC(=O)OCc2ccccc2)c1=O)NCc1ccccc1,i,i,i,i,i,i
O=C(N/N=C/c1cc([N+](=O)[O-])ccc1O)c1ccc2c(c1)OCCO2,70,i,i,i,i,i
COc1ccc(NC(=O)c2cc(S(=O)(=O)N3CCOCC3)cs2)cc1,i,i,nt,i,i,i
Cc1ccc(N=Cc2c(O)[nH]c3ccccc23)c([N+](=O)[O-])c1,i,i,nt,i,160,131
Cn1cnc2cc(NC(=O)c3ccc(Cl)cc3)ccc21,i,i,i,5,i,140
CC(C)(C)C1CCc2c(sc(NC(=O)c3cccs3)c2C(N)=O)C1 (stereo unspecified),58,i,i,i,i,i
O=C(C1COc2ccccc2O1)N1CCCC1 (stereo unspecified),i,i,i,i,i,i
Brc1ccc(-c2nnc(SCCC3OCCCO3)o2)cc1,i,i,i,i,i,i
Cc1nc(-c2coc3c(CN(C)C)c(O)ccc3c2=O)cs1,i,i,i,i,i,i
CCOC(=O)c1cccc(NC(=O)c2ccc(N(C)C)cc2)c1,60.2,i,i,i,i,i
Nn1c(SCc2ccccc2)nnc1-c1ccccn1,i,i,i,i,i,131
COc1ccc(/C=N/Nc2ncccc2[N+](=O)[O-])c(OC)c1,62.9,i,nt,7.93,137.3,i
O=C(NCCc1ccccc1)c1cccnc1,i,i,i,i,i,i
CCCC(=O)Nc1ccc(Nc2ccccc2)cc1,i,i,i,i,i,i
CC1=C(OC(=O)c2ccccc2)C(C)(C)C(c2ccc(Br)cc2)OC1=O (stereo unspecified),i,i,i,i,i,i
c1ccc2nc(-c3nc4ccccc4[nH]3)ccc2c1,94,i,i,4.2,192,i
c1ccc2[nH]c(-c3cscn3)nc2c1,i,i,i,i,i,i
COc1ccc(C2CC(=O)c3ccccc3O2)cc1 (stereo unspecified),i,i,i,3.77,i,i
SMILES,FLuc inhib CS,FLuc stim CS,SDO1 yeast rescue,NF-kB expr up,APP 5'UTR act,STAT1 act
C/C(=N/NC(=O)c1ccccn1)c1ccco1,70.0,i,i,i,i,i
Cc1ccc(/C=c2/sc3n(c2=O)CCCN=3)o1,i,i,i,i,i,129
CCNC(=O)COC(=O)c1ccc(-c2nc3ccccc3s2)s1,86.7,i,nt,i,i,i
Cc1c(Cl)cnc(NC(=O)COC(=O)c2cc3c(s2)CCC(C)C3)c1Cl (stereo unspecified),i,i,i,i,i,i
CC/C(=N/O)C(=O)c1ccc(Br)cc1,i,i,nt,i,i,i
Cc1cc(C)nc(N/N=C/c2ccc3c(c2)OCCO3)n1,i,i,nt,i,i,i
O=C(COc1ccccc1Br)NC1CCCC1,i,i,i,i,i,i
CCOc1ccc(/C=N/NC(=O)c2ccc(Cn3cc([N+](=O)[O-])cn3)o2)cc1,i,i,i,i,i,i
CCOC(=O)c1cccc(C(=O)Nc2nc3ccc(OC)cc3s2)n1,90.7,i,nt,i,i,i
Cc1nc2ccc(NC(=O)c3sccc3C)cc2s1,i,i,i,4.7,163,143
CCN(CC)CCNC(=O)c1cn(-c2ccccc2)nc1-c1cccs1,i,i,i,i,i,i
CC(=O)Nc1cccc(/C(C)=N/NC(=O)c2cccs2)c1,i,i,i,i,i,140
Cc1c(C(=O)C(=O)NCc2ccco2)c2ccccc2n1C,i,i,nt,i,i,i
CCOC(=O)CC(=O)CSc1nc2c(cc1C#N)CCCCC2,i,i,i,4.6,i,141
O=C(c1ccc(-c2nc3ccccc3s2)s1)N1CCOCC1,96.0,i,nt,i,i,i
COc1cc(C2Nc3ccccc3C(=O)N2c2ccc(Cl)cc2)c(Cl)cc1OCC(=O)O (stereo unspecified),i,i,i,i,i,138
CC(=O)Cc1nsc(NC(=O)c2ccc(-c3cccc(Cl)c3)o2)n1,i,i,nt,i,i,i
CCOC(=O)Cc1csc(NC(=O)c2cc3ccccc3o2)n1,i,i,nt,i,i,i
C/C(=N/NC(=O)CNC(=O)c1ccccn1)c1cccc([N+](=O)[O-])c1,i,i,nt,i,i,i
Cc1ccc(NC(=O)C(=O)N2CCCC2)cc1Cl,i,i,i,i,i,148
Cc1ccc(-c2cc(=O)c3cc(C)ccc3[nH]2)cc1,93,i,i,5.8,i,146
CCOC(=O)c1sc(NC(=O)c2ccc(C)o2)nc1C,69,i,i,i,i,i
O=C(CCn1cnnn1)Nc1ccc(F)cc1,i,i,nt,i,i,i
Cc1nc(NC(=O)c2cc3c(s2)CCCCC3)sc1C(=O)N(C)C,i,i,i,i,i,132
C=CCOC(=O)COc1ccc2c(C)c(C)c(=O)oc2c1,i,i,i,i,i,i
SMILES,FLuc inhib CS,FLuc stim CS,SDO1 yeast rescue,NF-kB expr up,APP 5'UTR act,STAT1 act
O=C(N/N=C1/CC2C=CCC12)c1ccco1 (stereo unspecified),i,i,i,i,i,134
Cn1c(=NC(=O)C2CCCCC2)sc2cc([N+](=O)[O-])ccc21,i,i,nt,i,i,i
O=C(NCC1CCCO1)c1ccc(CS(=O)(=O)c2ccc(Cl)cc2)o1 (stereo unspecified),i,i,i,i,i,i
On1nnc2ccc3ccccc3c21,i,i,i,i,i,i
O=[N+]([O-])c1nn(-c2ccc3c(c2)OCCO3)n(O)c1=NCc1ccc(F)cc1Cl,i,i,nt,i,165,142
COc1cc(NC(=O)C(C)C)ccc1NC(=O)c1ccco1,i,i,i,i,i,134
C[C@@H](C(=O)N1CCNCC1)n1cc(CCCN=C(N)N)nn1,i,i,nt,i,i,i
CCn1c(C)csc1=NC(=O)c1ccccc1,i,i,i,i,i,i
CS(=O)(=O)Cc1nc2ccccc2oc1=O,i,i,i,4.65,i,i
O=C(Nc1ccc2c(c1)OCO2)c1cccs1,i,i,i,3.43,i,i

# Compound activity as filed in PubChem.
